# Reference: ChEMBL document CHEMBL4041479, “Piperlongumine (piplartine) and analogues: Antiproliferative microtubule-destabilising agents” (Eur J Med Chem, 2017)
# Calls of active or inactive are those of the source. The rule behind the calls is not given here.
# Key:
# MCF7 [1] = assay: Induction of reactive oxygen species generation in human MCF7 cells assessed as decrease in cell viability at 10 uM in presence of N-acetyl cysteine after 48 hrs by alamarBlue assay; type: functional, cell-based
# Summary of the method: (§1)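 MCF-7 cells were seeded at 2.5×10^4 cells/mL and left to adhere. They were pre-treated 1 h with N-acetyl cysteine (1 mM) or Trolox (100 μM), then exposed to test agents for 48 h. Viability was measured by alamarBlue fluorescence as % of ethanol vehicle control. Mean of three independent experiments.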
# MCF7 [2] = assay: Induction of reactive oxygen species generation in human MCF7 cells assessed as decrease in cell viability at 1 to 10 uM in presence of N-acetyl cysteine after 48 hrs by alamarBlue assay; type: functional, cell-based
# Summary of the method: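 MCF-7 cells seeded at 2.5×10^4 cells/mL, left overnight to adhere. After 23 h, pre-treated 1 hr with NAC (1 mM; 100 mM stock in sterile water), then compound for 48 h at 37 °C in 5% CO₂. alamarBlue added 5 h before endpoint, fluorescence ex 544/em 590 nm, blank subtracted. Viability as % of ethanol vehicle control, mean of three independent experiments.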
# Homo sapiens [3] = species on record: Homo sapiens; assay: Disruption of microtubule network in human MCF7 cells at 100 nM after 16 hrs by immunofluorescence analysis; type: cell-based
# Summary of the method: (§2)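 MCF-7 cells were seeded at 1×10^5 cells/mL on chamber slides and treated for 16 h (vehicle 1% ethanol). Cells were fixed 20 min in 4% paraformaldehyde, permeabilised in 0.5% Triton X-100 and blocked in 5% BSA/PBST. Staining used anti-α-tubulin–FITC (DM1A) for 2 h at rt, then Alexa Fluor 488 for 1 h, with DAPI counterstain. Imaging was by confocal microscopy; three independent experiments.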
# Homo sapiens [4] = species on record: Homo sapiens; assay: Binding affinity to colchicine-binding site of beta tubulin in human MCF7 cells assessed as inhibition of formation of protein-N,N'-Ethylene-bis(iodoacetamide) adduct at 10 uM after 2 hrs by Western blot method; type: cell-based
# Summary of the method: (§3)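 MCF-7 or HT-29 cells were exposed to test agent or ethanol vehicle (0.1% v/v) for 2 h, with MCF-7 seeded at 1×10^6 cells/well overnight beforehand. Selected samples then received N,N'-ethylene-bis(iodoacetamide) for a further 1.5 h. Cells were washed in cold PBS, lysed in Laemmli buffer and run on SDS-PAGE. Three independent experiments.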
# Homo sapiens [5] = species on record: Homo sapiens; assay: Binding affinity to colchicine-binding site of beta tubulin in human HT-29 cells assessed as inhibition of formation of protein-N,N'-Ethylene-bis(iodoacetamide) adduct at 10 uM after 2 hrs by Western blot method; type: cell-based; summary of the method: as §3
# MCF7 [6] = assay: Induction of reactive oxygen species generation in human MCF7 cells assessed as decrease in cell viability at 0.1 to 10 uM in presence of N-acetyl cysteine after 48 hrs by alamarBlue assay; type: functional, cell-based; summary of the method: as §1
# MCF7 [7] = assay: Induction of reactive oxygen species generation in human MCF7 cells assessed as decrease in cell viability at 100 nM in presence of N-acetyl cysteine after 48 hrs by alamarBlue assay; type: functional, cell-based; summary of the method: as §1
# MCF7 [8] = assay: Cell cycle arrest in human MCF7 cells assessed as G0/G1 phase accumulation at 10 uM after 24 hrs by propidium iodide staining based flow cytometry; type: functional
# Summary of the method: (§4)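 MCF-7 cells were seeded at 1×10^5 cells/mL and treated after 24 h with 5, 10 or 20 μM or 0.1% ethanol for 24 or 48 h. Cells were pooled, fixed in ice-cold 70% ethanol at −20 °C for 24 h, then stained with RNase A and propidium iodide for 30 min at 37 °C in the dark. Flow cytometry used FL-2, ≥10,000 gated cells, and sub-G1/G0G1/G2/M were scored by DNA content. Mean ± SEM of three; one-way ANOVA with Dunnett's test.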
# MCF7 [9] = assay: Induction of apoptosis in human MCF7 cells assessed as downregulation of Bcl2 expression at 10 uM after 48 hrs by Western blot method; type: functional, cell-based
# Summary of the method: (§5)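 MCF-7 cells were seeded at 5×10^5 cells/flask and exposed to 10 μM, vehicle (0.1% ethanol) or no treatment for 48 or 72 h. Cells were lysed in RIPA buffer with protease/phosphatase inhibitors, and equal protein (by BCA) was run on 12% SDS-PAGE. Blots were probed overnight at 4 °C for Bcl-2 (1:500) or Mcl-1 (1:1000), with GAPDH as loading control and ECL detection. Three independent experiments.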
# MCF7 [10] = assay: Antiproliferative activity in human MCF7 cells assessed as cell viability after 48 hrs by alamarBlue assay; type: functional, cell-based; conditions: MCF7, 48 h
# Summary of the method: (§6)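 Cells were seeded at 2.5×10^4 cells/mL and treated after 24 h with vehicle (0.1% v/v ethanol) or a dose range (0.1–20 μM) for 48 h at 37 °C in 5% CO2. Media-only blanks were subtracted, and viability is given as % of vehicle. Sextuplicate wells, three independent experiments.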
# Jurkat [11] = assay: Antiproliferative activity in human Jurkat cells assessed as cell viability after 48 hrs by alamarBlue assay; type: functional, cell-based
# Summary of the method: as §6, with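 “CO2. AlamarBlue was added 5 h before the end and read as fluorescence (ex 544/em 590 nm).” for “CO2.”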
# MCF-10A = assay: Cytotoxicity in human MCF10A cells at 10 uM after 24 to 48 hrs by alamarBlue assay; type: cell-based
# Summary of the method: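 MCF-10a cells were grown in DMEM/F12 with 5% horse serum, EGF, hydrocortisone, cholera toxin and insulin. They were treated at 1, 5, 10 or 20 μM for 48 h. Read-out was alamarBlue fluorescence, blank-subtracted and expressed as % of ethanol vehicle control. Mean of three independent experiments; unpaired two-tailed t-test.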
# MCF7 [12] = assay: Induction of reactive oxygen species generation in human MCF7 cells assessed as decrease in cell viability at 1 to 20 uM in presence of N-acetyl cysteine after 48 hrs by alamarBlue assay; type: functional, cell-based; summary of the method: as §1
# MCF7 [13] = assay: Cell cycle arrest in human MCF7 cells assessed as G0/G1 phase accumulation at 20 uM after 48 hrs by propidium iodide staining based flow cytometry; type: functional; summary of the method: as §4
# MCF7 [14] = assay: Cell cycle arrest in human MCF7 cells assessed as G0/G1 phase accumulation at 20 uM after 24 hrs by propidium iodide staining based flow cytometry; type: functional; summary of the method: as §4
# MCF7 [15] = assay: Cell cycle arrest in human MCF7 cells assessed as G0/G1 phase accumulation at 10 uM after 48 hrs by propidium iodide staining based flow cytometry; type: functional; summary of the method: as §4
# MCF7 [16] = assay: Cell cycle arrest in human MCF7 cells assessed as G2/M phase accumulation at 5 uM after 24 hrs by propidium iodide staining based flow cytometry; type: functional; summary of the method: as §4
# MCF7 [17] = assay: Cell cycle arrest in human MCF7 cells assessed as G2/M phase accumulation at 10 uM after 24 hrs by propidium iodide staining based flow cytometry; type: functional; summary of the method: as §4
# MCF7 [18] = assay: Cell cycle arrest in human MCF7 cells assessed as G2/M phase accumulation at 5 uM after 48 hrs by propidium iodide staining based flow cytometry; type: functional; summary of the method: as §4
# MCF7 [19] = assay: Cell cycle arrest in human MCF7 cells assessed as G2/M phase accumulation at 10 uM after 48 hrs by propidium iodide staining based flow cytometry; type: functional; summary of the method: as §4
# MCF7 [20] = assay: Cell cycle arrest in human MCF7 cells assessed as sub G0/G1 phase accumulation at 10 uM after 48 hrs by propidium iodide staining based flow cytometry; type: functional; summary of the method: as §4
# MCF7 [21] = assay: Cell cycle arrest in human MCF7 cells assessed as sub G0/G1 phase accumulation at 20 uM after 48 hrs by propidium iodide staining based flow cytometry; type: functional; summary of the method: as §4
# MCF7 [22] = assay: Induction of apoptosis in human MCF7 cells assessed as downregulation of Mcl-1 expression at 10 uM after 72 hrs by Western blot method; type: functional, cell-based; summary of the method: as §5
# Bos taurus = species on record: Bos taurus; assay: Induction of bovine tubulin depolymerization at 25 uM measured every 30 secs for 60 mins by spectrophotometry
# Summary of the method: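 Purified tubulin plus GTP was incubated at 37 °C with test agent or 1% ethanol vehicle. Assembly was followed as absorbance (light scattering) at 340 nm every 30 s for 60 min. Mean of three experiments run in duplicate.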
# Homo sapiens [23] = species on record: Homo sapiens; assay: Disruption of microtubule network in human MCF7 cells at 20 uM after 16 hrs by immunofluorescence analysis; type: cell-based; summary of the method: as §2
# MCF7 [24] = assay: Cytotoxicity against human MCF7 cells after 24 hrs by MTT assay; type: functional, cell-based; conditions: MCF7, 24 h
# Homo sapiens [25] = species on record: Homo sapiens; assay: Induction of microtubule depolymerization in human MCF7 cells at 10 uM after 16 hrs by immunofluorescence analysis; type: cell-based; summary of the method: as §2
# Homo sapiens [26] = species on record: Homo sapiens; assay: Binding affinity to colchicine-binding site of beta tubulin in human MCF7 cells assessed as inhibition of formation of protein-N,N'-Ethylene-bis(iodoacetamide) adduct at 40 uM after 2 hrs by Western blot method; type: cell-based; summary of the method: as §3
# Homo sapiens [27] = species on record: Homo sapiens; assay: Binding affinity to colchicine-binding site of beta tubulin in human HT-29 cells assessed as inhibition of formation of protein-N,N'-Ethylene-bis(iodoacetamide) adduct at 40 uM after 2 hrs by Western blot method; type: cell-based; summary of the method: as §3
# MCF7 [28] = assay: Induction of reactive oxygen species generation in human MCF7 cells assessed as decrease in cell viability at 1 to 20 uM in presence of trolox after 48 hrs by alamarBlue assay; type: functional, cell-based; summary of the method: as §1
# Homo sapiens [29] = species on record: Homo sapiens; assay: Induction of tubulin depolymerization in human MCF7 cells at 5 to 20 uM after 4 hrs by Western blot method; type: cell-based
# Summary of the method: (§7)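 MCF-7 (1×10^6/well) or Jurkat cells were treated for 4 h with 1–20 μM or 0.1% ethanol. Cells were lysed in microtubule-preserving buffer (0.1 M PIPES pH 6.9, 2 M glycerol, 5 mM MgCl2, 2 mM EGTA, 0.5% Triton X-100, 4 μM paclitaxel) and centrifuged at 20,000g for 45 min. Soluble (supernatant) and polymer (pellet) fractions, 30 μg protein each, were immunoblotted for α-tubulin with a GAPDH loading control. Three experiments.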
# Homo sapiens [30] = species on record: Homo sapiens; assay: Induction of tubulin depolymerization in human Jurkat cells at 5 to 20 uM after 4 hrs by Western blot method; type: cell-based; summary of the method: as §7
# Homo sapiens [31] = species on record: Homo sapiens; assay: Effect on tubulin polymerization in human MCF7 cells at 1; type: cell-based; summary of the method: as §7
# Homo sapiens [32] = species on record: Homo sapiens; assay: Effect on tubulin polymerization in human Jurkat cells at 1; type: cell-based; summary of the method: as §7
# Jurkat [33] = assay: Cytotoxicity against human Jurkat cells after 24 hrs by MTT assay; type: functional, cell-based
# MCF7 [34] = assay: Cell cycle arrest in human MCF7 cells assessed as G2/M phase accumulation at 20 uM after 24 hrs by propidium iodide staining based flow cytometry
# MCF7 [35] = assay: Cell cycle arrest in human MCF7 cells assessed as G2/M phase accumulation at 20 uM after 48 hrs by propidium iodide staining based flow cytometry
smiles,measurement,setting,value
COc1cc(C(=O)/C=C/c2ccc(N(C)C)cc2)cc(OC)c1OC,Activity,MCF7 [1],inactive
COc1cc2c(c(OC)c1OC)-c1ccc(OC)c(=O)cc1[C@@H](NC(C)=O)CC2,Activity,MCF7 [2],inactive
COc1ccc(/C=C(\C)C(=O)c2cc(OC)c(OC)c(OC)c2)cc1O,Activity,MCF7 [1],inactive
COc1ccc(/C=C\c2cc(OC)c(OC)c(OC)c2)cc1O,Activity,Homo sapiens [3],Active
same,inhibition,Homo sapiens [4],Active
same,inhibition,Homo sapiens [5],Active
same,Activity,MCF7 [6],inactive
same,Activity,MCF7 [7],inactive
COc1ccc(OC)c(C(=O)/C(C)=C/c2ccc(N(C)C)cc2)c1,Activity,MCF7 [1],inactive
COc1cc(/C=C/C(=O)N2CCC=CC2=O)cc(OC)c1OC [PIPLARTINE],Activity,MCF7 [8],16%
same,Activity,MCF7 [9],Active
same,IC50,MCF7 [10],1.2 µM
same,IC50,Jurkat [11],1.4 µM
same,Activity,MCF-10A,90%
same,Activity,MCF7 [12],inactive
same,Activity,MCF7 [13],19%
same,Activity,MCF7 [14],15%
same,Activity,MCF7 [15],21%
same,Activity,MCF7 [16],13%
same,Activity,MCF7 [17],16%
same,Activity,MCF7 [18],6%
same,Activity,MCF7 [19],15%
same,Activity,MCF7 [20],4.3%
same,Activity,MCF7 [21],4.9%
same,Activity,MCF7 [22],Active
same,Activity,Bos taurus,Active
same,Activity,Homo sapiens [23],Active
same,IC50,MCF7 [24],8 µM
same,Activity,Homo sapiens [25],Active
same,inhibition,Homo sapiens [26],inactive
same,inhibition,Homo sapiens [27],inactive
same,Activity,MCF7 [28],Active
same,Activity,Homo sapiens [29],Active
same,Activity,Homo sapiens [30],Active
same,Activity,Homo sapiens [31],inactive
same,Activity,Homo sapiens [32],inactive
same,IC50,Jurkat [33],5 µM
same,Activity,MCF7 [34],12%
same,Activity,MCF7 [35],10%
